Data from PMC2673089 (Journal of pharmaceutical sciences, 2008).

Tests used:
rat CYP1A2 = biological target: T1, rat CYP1A2 (Rattus norvegicus, UniProt P04799); experiment: Metabolism by recombinant rat CYP1A2 Supersomes; format: in vitro ADME
T1 sequence (P04799 1-513): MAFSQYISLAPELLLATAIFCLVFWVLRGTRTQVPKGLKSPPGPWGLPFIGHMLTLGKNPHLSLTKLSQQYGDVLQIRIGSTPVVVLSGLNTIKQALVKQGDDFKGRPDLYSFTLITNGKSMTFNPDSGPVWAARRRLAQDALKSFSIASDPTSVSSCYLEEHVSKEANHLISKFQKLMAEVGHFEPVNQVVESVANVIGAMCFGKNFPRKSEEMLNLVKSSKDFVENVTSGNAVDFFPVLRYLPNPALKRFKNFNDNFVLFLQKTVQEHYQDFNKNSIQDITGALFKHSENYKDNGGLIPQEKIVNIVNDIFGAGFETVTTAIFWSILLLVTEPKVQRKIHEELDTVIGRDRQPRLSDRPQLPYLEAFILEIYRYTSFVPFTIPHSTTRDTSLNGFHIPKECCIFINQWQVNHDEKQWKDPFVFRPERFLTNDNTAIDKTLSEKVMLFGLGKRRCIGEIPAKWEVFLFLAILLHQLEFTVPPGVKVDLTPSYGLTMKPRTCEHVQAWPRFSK

rat CYP3A1 = biological target: T2, rat CYP3A1 (Rattus norvegicus, UniProt P04800); experiment: Metabolism by recombinant rat CYP3A1 Supersomes; format: in vitro ADME
T2 sequence (P04800 1-504): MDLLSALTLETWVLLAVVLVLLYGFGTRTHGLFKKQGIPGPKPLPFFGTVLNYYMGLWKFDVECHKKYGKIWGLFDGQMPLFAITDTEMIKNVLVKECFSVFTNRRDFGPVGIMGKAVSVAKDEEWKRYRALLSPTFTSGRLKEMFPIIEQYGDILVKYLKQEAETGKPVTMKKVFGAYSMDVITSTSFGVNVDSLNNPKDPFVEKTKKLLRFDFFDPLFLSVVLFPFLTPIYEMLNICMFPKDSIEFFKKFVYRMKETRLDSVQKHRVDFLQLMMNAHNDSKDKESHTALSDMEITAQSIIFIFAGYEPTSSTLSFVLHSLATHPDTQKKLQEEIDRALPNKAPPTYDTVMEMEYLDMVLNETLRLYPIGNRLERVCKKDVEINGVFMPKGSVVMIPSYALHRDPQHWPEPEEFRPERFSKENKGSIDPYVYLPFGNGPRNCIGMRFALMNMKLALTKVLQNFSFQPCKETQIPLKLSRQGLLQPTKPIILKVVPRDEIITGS

[1] = system: extracellular levels of DA in the nucleus accumbens (NAc); experiment: Intracerebral microdialysis of NAc dopamine; format: in vivo, Sprague–Dawley rats; settings: for maximal increase of DA: NAc dialysate; for time DA levels remained significantly elevated above basal: post hoc p < 0.05
How it was run: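 CMA/12 probe (2 mm) was perfused with aCSF at 1 μL/min. Dialysate was collected over 10-min periods to 360 min. DA by HPLC-ECD, as % of mean of four basal samples. Repeated-measures ANOVA, Dunnett vs time zero.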

DAT = settings: read-out: DAT Ki; mean ± SEM; cited from earlier work

For `CC(C)[C@@H](N)CN1C2CCC1CC(OC(c1ccc(F)cc1)c1ccc(F)cc1)C2` (stereo partly drawn) [GA2-50, N-((R)-2″-amino-3″-methyl-n-butyl)-3α-[(bis-4′-fluorophenyl)methoxy]tropane], the “Intrinsic Clearance” value (rat CYP1A2; Rat CYP 1A2 50 pmol/mL, 4 μM) was 0.06 ± 0.01 (d) microliters per minute per picomole of P450, the “Substrate disappearance after 60 min incubation vs control” value (rat CYP1A2; rat CYP1A2, 10 μM, 50 pmol/mL P450, p < 0.05) was “statistically significant disappearance” and the “Intrinsic Clearance” value (rat CYP3A1; Rat CYP 3A1 50 pmol/mL, 4 μM) was 0.09 ± 0.02 (c,d) microliters per minute per picomole of P450. The “Substrate disappearance after 60 min incubation vs control” value (rat CYP3A1; rat CYP3A1, 10 μM, 50 pmol/mL P450, p < 0.05) was “statistically significant disappearance”, the “maximal DA elevation relative to basal” value ([1]; 5 mg/kg i.v.) was 1.6 fold and the “time of maximal DA increase postdose” value ([1]; 5 mg/kg i.v.) was 20 min. The “maximal increase of DA” value ([1]; 5 mg/kg i.v.) was 159 % of the basal values, the “time DA levels remained significantly elevated above basal” value ([1]; 5 mg/kg i.v.) was “up to 1 h” and the “maximal DA elevation relative to basal” value ([1]; 10 mg/kg i.v.) was 2.7 fold. The “time of maximal DA increase postdose” value ([1]; 10 mg/kg i.v.) was 30 min, the “maximal increase of DA” value ([1]; 10 mg/kg i.v.) was 274 % of the basal values and the “time DA levels remained significantly elevated above basal” value ([1]; 10 mg/kg i.v., whole 6 h experiment) was at least 6 h. For the same compound, the “effect on cocaine-induced DA elevation” value ([1]; GA2-50 + cocaine, 5 mg/kg of each i.v., simultaneous administration) was “did not have significant effect on the DA elevation induced by cocaine” and the Ki (DAT) was 0.0564 ± 0.0096 µM.
